# Results from paper PMC11182071 (Journal of Enzyme Inhibition and Medicinal Chemistry, 2024).
# How the values were obtained:
# Solubility observations = assay type: physicochemical; settings: medium not stated
# PTP1B [1] = molecular target: T1, PTP1B (Homo sapiens, UniProt P18031); assay: Protein tyrosine phosphatase 1B inhibition assay; assay type: biochemical; settings: for inhibition at 50 µM: read-out: PTP1B inhibition (% at 50 μM)
# T1 sequence (P18031 1-435): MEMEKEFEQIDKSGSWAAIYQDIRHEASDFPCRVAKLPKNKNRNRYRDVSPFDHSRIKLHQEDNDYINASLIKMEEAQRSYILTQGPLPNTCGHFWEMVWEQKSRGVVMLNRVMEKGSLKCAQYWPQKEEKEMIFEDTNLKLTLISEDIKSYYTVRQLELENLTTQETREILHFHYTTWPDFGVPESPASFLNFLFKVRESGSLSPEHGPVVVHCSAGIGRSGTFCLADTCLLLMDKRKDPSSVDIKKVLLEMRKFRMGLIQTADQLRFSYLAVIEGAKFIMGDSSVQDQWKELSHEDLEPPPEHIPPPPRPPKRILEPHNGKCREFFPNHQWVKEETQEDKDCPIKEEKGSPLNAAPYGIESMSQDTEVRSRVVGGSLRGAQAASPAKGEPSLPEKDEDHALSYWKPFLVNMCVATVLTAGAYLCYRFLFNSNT
# α-glucosidase = assay: α-Glucosidase inhibition assay; assay type: biochemical, yeast; settings: for α-glucosidase inhibition (% at 50 μM): mean ± SD, n=3
# PTP1B [2] = molecular target: T1, PTP1B; assay: PTP1B inhibition kinetic assay; assay type: biochemical
# In short: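 PTP1B at 100 nM reacted with p-nitrophenyl phosphate at 1, 2, 5 and 10 mM and test compound at 0, 0.5, 1.0 and 5.0 μM. Absorbance read every 3 min. Velocity taken from the time–Δabs plot. Inhibition mode from Lineweaver-Burk double-reciprocal plots; Ki from Dixon plots. Triplicate.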
# [3] = system: insulin-resistant HepG2 cells; assay: In vitro glucose consumption assay in insulin-resistant HepG2 cells; assay type: cell-based, human; settings: 24 h treatment; vs model group
# In short: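 HepG2 seeded in 6-well plates at 1 × 10^5 cells/well for 24 h. Serum-starved 2 h, then made insulin-resistant with 1 × 10−6 mol/l insulin for 48 h at 37 °C, 5% CO2. Groups: control, model, low/middle/high dose of free or liposomal test compound (top 100 μg/mL), blank liposome. After 24 h treatment, medium glucose measured by glucose oxidase kit; consumption = blank-well minus sample-well glucose. Mean ± SD, n = 3.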
# α-amylase = molecular target: T2, α-amylase (Sus scrofa, UniProt P00690); assay: α-amylase inhibition assay; assay type: biochemical, porcine; settings: read-out: α-amylase inhibition (% at 250 μM)
# T2 sequence (P00690 16-511): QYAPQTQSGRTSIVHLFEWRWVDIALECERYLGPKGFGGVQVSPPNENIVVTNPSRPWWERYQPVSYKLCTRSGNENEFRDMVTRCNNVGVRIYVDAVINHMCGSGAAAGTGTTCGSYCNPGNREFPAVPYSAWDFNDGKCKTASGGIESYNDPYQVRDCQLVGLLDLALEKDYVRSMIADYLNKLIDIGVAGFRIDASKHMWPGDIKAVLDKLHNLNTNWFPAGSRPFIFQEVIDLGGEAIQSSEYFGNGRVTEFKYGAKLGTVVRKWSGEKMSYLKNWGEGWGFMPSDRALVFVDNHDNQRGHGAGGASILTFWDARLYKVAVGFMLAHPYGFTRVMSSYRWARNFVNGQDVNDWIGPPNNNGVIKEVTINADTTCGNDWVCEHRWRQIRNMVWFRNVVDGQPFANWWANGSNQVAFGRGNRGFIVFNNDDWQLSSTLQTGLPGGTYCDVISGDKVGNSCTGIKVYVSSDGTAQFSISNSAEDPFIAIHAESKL
inhibition at 50 µM (PTP1B [1]),α-glucosidase inhibition (% at 50 μM) (α-glucosidase),inhibition at 250 µM (α-amylase),Structure (SMILES),also measured
78.9 ± 0.87%,24.64 ± 0.65%,–,"CC(C)=C1CC=C([C@H]2CC[C@]3(C)[C@@H]2CC[C@@H]2[C@@]4(C)CC[C@H](O)C(C)(C)[C@@H]4CC[C@]23C)C1=O [Compound 6, gypensapogenin C]",–
65.9 ± 1.69%,25.80 ± 0.71%,31.81 ± 0.02%,"CC(C)=C1CC=C([C@H]2CC[C@]3(C)[C@@H]2CC[C@@H]2C4=C(CC[C@]23C)C(C)(C)[C@@H]2CC[C@H]4O2)C1=O [Compound 4, gypensapogenin A]",–

# The next lines start with the compound.
Structure (SMILES),inhibition at 50 µM (PTP1B [1]),α-glucosidase inhibition (% at 50 μM) (α-glucosidase),inhibition at 250 µM (α-amylase),also measured
"CC(C)=C[C@H]1C=C([C@H]2CC[C@]3(C)[C@@H]2CC[C@@H]2[C@@]4(C)CC[C@H](O)C(C)(C)[C@@H]4CC[C@]23C)C(=O)O1 [Compound 7, gypensapogenin D]",83.49 ± 0.62%,61.94 ± 1.54%,11.6 ± 1.24%,"Solubility (Solubility observations): poorly solubility; IC50 (PTP1B [1]): 8.17 ± 0.63 µM; IC50 (α-glucosidase; read-out: α-glucosidase IC50, mean ± SD of three replications): 27.15 ± 0.17 µM; Ki (PTP1B [2]): 4.29 µM; Inhibition type against PTP1B (Lineweaver-Burk plot) (PTP1B [2]; Lineweaver-Burk double reciprocal plot): competitive inhibitors; Glucose consumption in insulin-resistant HepG2 cells [3]: did not improve the reduction of glucose consumption"
"[Na+].[Na+].[Na+].[O]=[V]([O-])([O-])[O-] [Na3VO4, reference compound]",–,–,–,"PTP1B inhibition (% at 50 μM) (PTP1B [1]; 50 μM, mean ± SD, n=3): 98.07 ± 0.51%"
"CC(C)=C1CC([C@H]2CC[C@]3(C)[C@@H]2CC[C@@H]2C4=C(CC[C@]23C)C(C)(C)[C@@H]2CC[C@H]4O2)=CC1=O [Compound 5, gypensapogenin B]",67.1 ± 1.33%,25.55 ± 1.75%,–,–
"C[C@H]1O[C@H](O[C@H]2[C@H](O)[C@@H](O)[C@@H](O[C@H]3[C@H](O)[C@@H](O)C(O)O[C@@H]3CO)O[C@@H]2CO)[C@H](O)[C@@H](O)[C@@H]1N[C@H]1C=C(CO)[C@@H](O)[C@H](O)[C@H]1O (stereo partly drawn) [Acarbose, reference compound]",–,96.51 ± 0.02%,–,–
